Results on 1 compound are retold here after ChEMBL document CHEMBL4393735, “Molecular modelling, synthesis, and biological evaluations of a 3,5-disubstituted isoxazole fatty acid analogue as a PPARα-selective agonist” (Bioorg Med Chem, 2019).

SMILES strings stand for the structures. Activity calls are given as the source filed them.

Data set [1] relates to COS-1. Briefly: Cytotoxicity against African green monkey COS1 cells assessed as reduction in cell viability at 10^-4 M by XTT based assay. To be noted: chlorocebus aethiops, cos-1, 100 µM. Put shortly:
(§1)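 COS-1 cells were treated across the same concentration series as the GAL4 dose-response runs. Cytotoxicity was measured as LDH released into medium (absorbance 492/750 nm) and by XTT viability assay (absorbance 450/690 nm). Results expressed relative to control.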
(In general: Formazan colour is commonly taken as a measure of viable cells.)

Data set [2] deals with SGBS. Briefly: Induction of adipocyte differentiation in human preadipocyte derived from Simpson-Golabi-Behmel syndrome (SGBS) patient assessed as lipid accumulation at 25 uM measured for 12 days by Oil red O staining based microscopic analysis. In kind it is functional, cell-based. In short, it runs like this:
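Differentiation of SGBS preadipocytes was started in serum-free medium with transferrin, insulin, T3, hydrocortisol, IBMX and dexamethasone, plus 25 μM test agent, 2 μM rosiglitazone or 0.1% DMSO. On day 4 medium was switched to lack IBMX and dexamethasone, and it was renewed on day 8. Cells were fixed with 4% PFA and stained with 0.3% Oil Red O on days 0, 4, 8 and 12, then photographed.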

In data set [3] the target is T1, Peroxisome proliferator-activated receptor gamma (Homo sapiens) (UniProt P37231).
T1 sequence (whole entry): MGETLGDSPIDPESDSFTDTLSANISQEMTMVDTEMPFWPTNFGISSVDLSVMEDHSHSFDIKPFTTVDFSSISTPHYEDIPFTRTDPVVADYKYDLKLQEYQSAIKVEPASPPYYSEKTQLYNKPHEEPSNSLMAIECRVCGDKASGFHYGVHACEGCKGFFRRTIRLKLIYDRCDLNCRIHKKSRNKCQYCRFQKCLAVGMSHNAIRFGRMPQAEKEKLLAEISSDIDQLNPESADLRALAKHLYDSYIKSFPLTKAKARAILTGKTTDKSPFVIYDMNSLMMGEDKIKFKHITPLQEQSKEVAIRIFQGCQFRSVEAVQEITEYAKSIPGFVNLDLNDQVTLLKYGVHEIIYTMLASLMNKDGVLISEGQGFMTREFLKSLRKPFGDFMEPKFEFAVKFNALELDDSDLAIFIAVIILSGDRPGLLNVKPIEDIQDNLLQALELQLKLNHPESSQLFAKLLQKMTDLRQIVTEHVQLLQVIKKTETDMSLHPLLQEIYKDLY
As to the kind of experiment: Agonist activity at full length human FLAG-tagged GAL4-DBD fused PPARgamma LBD (205 to 505 residues) expressed in COS1 cells transfected with hRXRalpha and hPLIN1-driven reporter assessed as PLIN1 mRNA level at 50 uM measured after 18 hrs by dual luciferase reporter gene assay. The format is cell-based. In short, it runs like this:
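COS-1 cells were transfected with full-length human PPARα (or PPARγ) plus RXRα expression plasmids, with a wild-type or PPRE-mutated CPT1A-intronic (or PLIN1) luciferase reporter and pRL-CMV. Cells were treated with 50 μM in 0.1% DMSO (final) for 18 h. Dual-luciferase read-out normalized to DMSO control. Three biological replicates in quadruplicate, mean ± SEM.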
On the technique in general: In a reporter assay the amount or activity of a reporter protein is the signal.

In data set [4] the test system is SGBS. As to the kind of experiment: Upregulation of ADIPOQ gene expression in human preadipocyte derived from Simpson-Golabi-Behmel syndrome (SGBS) patient at 25 uM measured for 12 days by qRT-PCR analysis. In kind it is functional, cell-based. In short, it runs like this:
(§2)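 SGBS cells were differentiated with serum-free induction medium containing 25 μM test agent, 2 μM rosiglitazone or 0.1% DMSO from day 0. IBMX and dexamethasone were removed on day 4 and medium was renewed on day 8. RNA was taken on days 0, 4, 8 and 12 for qPCR, normalized to TBP and to day 0. At least three biological replicates in duplicate, two-way ANOVA with Bonferroni.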
(In general: Quantitative PCR measures a nucleic acid by following its amplification.)

The subject of data set [5] is SGBS. Briefly: Upregulation of PLIN1 gene expression in human preadipocyte derived from Simpson-Golabi-Behmel syndrome (SGBS) patient at 25 uM measured for 12 days by qRT-PCR analysis. In kind it is functional, cell-based. In short, it runs like this: as §2
For data set [6], the system named is SGBS. As to the kind of experiment: Upregulation of ANGPTL4 gene expression in human preadipocyte derived from Simpson-Golabi-Behmel syndrome (SGBS) patient at 25 uM measured for 12 days by qRT-PCR analysis. In kind it is functional, cell-based. In short, it runs like this:
as §2

Data set [7] deals with COS-1. Briefly: Cytotoxicity against African green monkey COS1 cells assessed as reduction in cell viability at 10^-3 M by LDH release assay relative to control. The format is cell-based. To be noted: chlorocebus aethiops, cos-1, 1000 µM. In short, it runs like this:
as §1

In data set [8] the target is T2, Peroxisome proliferator-activated receptor alpha (Homo sapiens) (UniProt Q07869).
T2 sequence (whole entry): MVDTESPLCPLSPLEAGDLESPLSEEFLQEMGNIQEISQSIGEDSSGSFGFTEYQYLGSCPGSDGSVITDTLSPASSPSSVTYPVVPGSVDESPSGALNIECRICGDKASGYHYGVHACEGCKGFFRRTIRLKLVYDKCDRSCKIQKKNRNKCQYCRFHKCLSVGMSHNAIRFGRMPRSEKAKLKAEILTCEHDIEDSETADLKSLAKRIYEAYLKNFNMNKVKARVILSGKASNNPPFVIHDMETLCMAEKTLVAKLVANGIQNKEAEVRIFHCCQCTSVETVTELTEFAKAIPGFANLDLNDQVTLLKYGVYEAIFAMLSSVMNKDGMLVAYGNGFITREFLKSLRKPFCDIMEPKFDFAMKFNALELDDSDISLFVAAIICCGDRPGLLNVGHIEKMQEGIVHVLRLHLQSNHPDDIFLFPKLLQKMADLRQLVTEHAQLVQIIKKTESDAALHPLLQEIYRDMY
As to the kind of experiment: Agonist activity at PPARalpha in human Huh7 cells assessed as SCD1 mRNA expression at 50 uM measured after 18 hrs by qRT-PCR analysis. In kind it is cell-based. Put shortly: (§3)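 Treatment for 18 h at 50 μM (or 1 μM for the 1 μM agents), DMSO vehicle. Harvested for qPCR. mRNA normalized to TBP by the comparative threshold method, expressed relative to DMSO control. Two biological replicates run in duplicate, mean ± SEM. Primary hepatocytes came from male C57BL/6N mice aged 7–8 weeks, isolated by portal-vein perfusion and digestion, seeded on collagen I and used on day 2. HuH-7 cells were kept in DMEM with 10% FBS and ITS.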

The subject of data set [9] is COS-1. Briefly: Cytotoxicity against African green monkey COS1 cells assessed as reduction in cell viability at 10^-3 M by XTT based assay relative to control. To be noted: chlorocebus aethiops, cos-1, 1000 µM. Put shortly: as §1
The test system of data set [10] is SGBS. Briefly: Upregulation of ACSL1 gene expression in human preadipocyte derived from Simpson-Golabi-Behmel syndrome (SGBS) patient at 25 uM measured for 12 days by qRT-PCR analysis. In kind it is functional, cell-based. Put shortly:
as §2

Data set [11] has as its system SGBS. As to the kind of experiment: Upregulation of PPARgamma gene expression in human preadipocyte derived from Simpson-Golabi-Behmel syndrome (SGBS) patient at 25 uM measured for 12 days by qRT-PCR analysis. In kind it is functional, cell-based. In short, it runs like this:
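SGBS cells grown 4 days in biotin/D-pantothenate medium, then differentiated without FBS (apo-transferrin, insulin, T3, hydrocortisol, IBMX, dexamethasone) with 25 μM compound or 0.1 % DMSO added from day 0. After 4 days, switched to maintenance medium without IBMX/dexamethasone, renewed day 8. qPCR on days 0, 4, 8, 12, normalized to TBP (comparative threshold) and to day 0. Minimum three biological replicates in duplicate, mean ± SEM.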

Data set [12] has as its target T2, Peroxisome proliferator-activated receptor alpha (Homo sapiens). As to the kind of experiment: Agonist activity at PPARalpha in human Huh7 cells assessed as activation of CPT1A mRNA expression at 50 uM measured after 18 hrs by qRT-PCR analysis. The format is cell-based. Put shortly: as §3

On to `CCCCCCCc1cc(CCCCCC(=O)O)no1`, for which the Activity entry in the data set with COS-1 [1] was “Toxic”; in the data set with COS-1 [7], 60%; in the data set on COS-1 [9], 40%. For the same compound, the result with SGBS [2], in the data set on SGBS [4], in the data set with SGBS [5], with SGBS [6], with SGBS [10] and with SGBS [11] was Active. Moreover, the outcome in data set [12] was Active. Further, the result in data set [3] and in data set [8] was inactive.
